Values after ≈ are worked out from the molar mass of the structure shown.
Experiments:
Streptococcus pneumoniae = assay: Antimicrobial activity against Streptococcus pneumoniae ATCC 49619 incubated for 20 hrs by microdilution method; assay type: functional; conditions: ATCC 49619, 20 h
In short: (§1)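 Broth microdilution MIC testing done following CLSI guidelines.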

Bacillus subtilis = assay: Inhibition of N-terminal LgBiT-fused Bacillus subtilis NusB expressed in Escherichia coli BL21(DE3)pLysS interaction with C- terminal SmBiT-fused Bacillus subtilis NusE expressed in Escherichia coli BL21(DE3)pLysS at 100 uM preincubated for 10 mins followed by NusE addition and measured after 10 mins by nano-glo luciferase assay relative to control
In short: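 NusB and NusE were mixed 1:1 at 1 µM in PBS, with compound at 100 µM. The read-out was percent inhibition of the NusB-NusE interaction.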

Staphylococcus aureus [1] = assay: microbe, parasite or virus in culture; conditions: ATCC 25923, 20 h
[2] = microbe, parasite or virus in culture; conditions: Enterobacter cloacae, ATCC 13047, 20 h
Staphylococcus aureus [3] = assay: microbe, parasite or virus in culture; conditions: ATCC 29213, 20 h
Acinetobacter baumannii = assay: Antimicrobial activity against Acinetobacter baumannii ATCC 19606 incubated for 20 hrs by microdilution method; assay type: functional; conditions: ATCC 19606 = CIP 70.34 = JCM 6841, 20 h; in short: as §1
Pseudomonas aeruginosa = assay: Antimicrobial activity against Pseudomonas aeruginosa ATCC 27853 incubated for 20 hrs by microdilution method; assay type: functional; conditions: ATCC 27853, 20 h; in short: as §1
Enterococcus faecium = assay: Antimicrobial activity against Enterococcus faecium ATCC 19433 incubated for 20 hrs by microdilution method; assay type: functional; conditions: ATCC 19433, 20 h; in short: as §1

Structure (SMILES) | MIC (Streptococcus pneumoniae) [mg/L] | inhibition (Bacillus subtilis) [%] | MIC (Staphylococcus aureus [1]) [mg/L] | MIC [2] [mg/L] | MIC (Staphylococcus aureus [3]) [mg/L] | MIC (Acinetobacter baumannii) [mg/L] | MIC (Pseudomonas aeruginosa) [mg/L] | MIC (Enterococcus faecium) [mg/L]
C#Cc1cccc(NCc2cccc([N+](=O)[O-])c2O)c1 | 256 (≈ 954 µM) | 64.5 | 128 (≈ 477 µM) | > 256 | 16 (≈ 59.6 µM) | > 256 | > 256 | > 256
C#Cc1cccc(/N=C/c2cc(F)ccc2O)c1 | 256 (≈ 1070 µM) | 28.1 | 256 (≈ 1070 µM) | > 256 | > 256 | 256 (≈ 1070 µM) | 256 (≈ 1070 µM) | > 256
C#Cc1cccc(/N=C/c2cc(O)ccc2[N+](=O)[O-])c1 | > 256 | 52.2 | 256 (≈ 961 µM) | > 256 | 256 (≈ 961 µM) | 256 (≈ 961 µM) | > 256 | > 256
O=[N+]([O-])c1ccc(O)c(CNC2CCCCC2)c1 | > 256 | 58.2 | > 256 | > 256 | > 256 | > 256 | > 256 | > 256
C#Cc1cccc(/N=C/c2cc([N+](=O)[O-])ccc2OC)c1 | > 256 | 40.4 | > 256 | > 256 | > 256 | > 256 | > 256 | > 256
C#Cc1cccc(NCc2cc([N+](=O)[O-])ccc2OC)c1 | > 256 | 56.1 | > 256 | > 256 | > 256 | > 256 | > 256 | > 256
C#Cc1cccc(/N=C/c2cc(OC)ccc2O)c1 | > 256 | 29.3 | > 256 | > 256 | > 256 | 128 (≈ 509 µM) | > 256 | > 256
C#Cc1cccc(NCc2ccccc2O)c1 | > 256 | 20.3 | > 256 | > 256 | > 256 | > 256 | > 256 | > 256
C#Cc1cccc(NCc2cccc([N+](=O)[O-])c2)c1 | > 256 | 33.1 | > 256 | > 256 | > 256 | > 256 | > 256 | > 256
C#Cc1cccc(/N=C/c2cccc([N+](=O)[O-])c2)c1 | > 256 | 24.7 | 256 (≈ 1020 µM) | > 256 | 128 (≈ 511 µM) | 16 (≈ 63.9 µM) | > 256 | > 256
C#Cc1cccc(/N=C/c2cccc([N+](=O)[O-])c2O)c1 | 256 (≈ 961 µM) | 87.7 | 256 (≈ 961 µM) | > 256 | 256 (≈ 961 µM) | > 256 | 256 (≈ 961 µM) | 256 (≈ 961 µM)
C#Cc1cccc(/N=C/c2cc(CC#N)ccc2O)c1 | > 256 | 49.9 | 256 (≈ 983 µM) | > 256 | > 256 | 64 (≈ 246 µM) | > 256 | > 256
C#Cc1cccc(/N=C/c2ccccc2O)c1 | > 256 | 25.7 | 256 (≈ 1160 µM) | > 256 | > 256 | > 256 | > 256 | > 256
C#Cc1cccc(/N=C/c2cc([N+](=O)[O-])cc(Br)c2O)c1 | 128 (≈ 371 µM) | 74.1 | 32 (≈ 92.7 µM) | > 256 | 32 (≈ 92.7 µM) | 256 (≈ 742 µM) | > 256 | > 256
O=[N+]([O-])c1ccc(O)c(CNc2cccc(O)c2)c1 | 128 (≈ 492 µM) | 66.7 | 64 (≈ 246 µM) | > 256 | 128 (≈ 492 µM) | > 256 | > 256 | > 256
CO[C@H]1/C=C/O[C@@]2(C)Oc3c(C)c(O)c4c(O)c(c(/C=N/N5CCN(C)CC5)c(O)c4c3C2=O)NC(=O)/C(C)=C\C=C\[C@H](C)[C@H](O)[C@@H](C)[C@@H](O)[C@@H](C)[C@H](OC(C)=O)[C@@H]1C [RIFAMPIN] | 0.0625 (≈ 0.0759 µM) |  | 0.0125 (≈ 0.0152 µM) | > 256 | 0.0125 (≈ 0.0152 µM) | 4 (≈ 4.86 µM) | > 256 | 2 (≈ 2.43 µM)

The remaining molecules from weak to strong by MIC (Streptococcus pneumoniae), led by results:

MIC (Streptococcus pneumoniae) [mg/L] | inhibition (Bacillus subtilis) [%] | MIC (Staphylococcus aureus [1]) [mg/L] | MIC [2] [mg/L] | MIC (Staphylococcus aureus [3]) [mg/L] | MIC (Acinetobacter baumannii) [mg/L] | MIC (Pseudomonas aeruginosa) [mg/L] | MIC (Enterococcus faecium) [mg/L] | Structure (SMILES)
128 (≈ 481 µM) | 46.7 | 64 (≈ 240 µM) | > 256 | 256 (≈ 961 µM) | > 256 | > 256 | > 256 | C#Cc1cccc(/N=C/c2ccc([N+](=O)[O-])cc2O)c1
128 (≈ 458 µM) | 41.4 | 128 (≈ 458 µM) | > 256 | > 256 | 64 (≈ 229 µM) | 256 (≈ 917 µM) | > 256 | C#Cc1cccc(/N=C/c2cc(C(=O)OC)ccc2O)c1
128 (≈ 429 µM) | 38.8 | 4 (≈ 13.4 µM) | > 256 | 32 (≈ 107 µM) | > 256 | > 256 | > 256 | CC(C)(C)c1ccc(/N=C/c2cc([N+](=O)[O-])ccc2O)cc1
128 (≈ 520 µM) | 61.3 | 32 (≈ 130 µM) | > 256 | 64 (≈ 260 µM) | > 256 | > 256 | 256 (≈ 1040 µM) | C#Cc1cccc(/N=C/c2cc(C#N)ccc2O)c1
64 (≈ 262 µM) | 4.6 | 16 (≈ 65.5 µM) | > 256 | 32 (≈ 131 µM) | 256 (≈ 1050 µM) | > 256 | 128 (≈ 524 µM) | O=[N+]([O-])c1ccc(O)c(CNc2ccccc2)c1
64 (≈ 246 µM) | 81.5 | 16 (≈ 61.5 µM) | 256 (≈ 984 µM) | 32 (≈ 123 µM) | 128 (≈ 492 µM) | 256 (≈ 984 µM) | 256 (≈ 984 µM) | O=[N+]([O-])c1ccc(O)c(CNc2ccccc2O)c1
64 (≈ 240 µM) | 76.3 | 4 (≈ 15 µM) | > 256 | 16 (≈ 60.1 µM) | > 256 | > 256 | 128 (≈ 481 µM) | C#Cc1ccc(/N=C/c2cc([N+](=O)[O-])ccc2O)cc1
64 (≈ 231 µM) | 50 | 8 (≈ 28.9 µM) | > 256 | 32 (≈ 116 µM) | > 256 | > 256 | 256 (≈ 925 µM) | O=[N+]([O-])c1ccc(O)c(/C=N/c2ccc(Cl)cc2)c1
32 (≈ 132 µM) | 39.2 | 4 (≈ 16.5 µM) | > 256 | 16 (≈ 66.1 µM) | 256 (≈ 1060 µM) | > 256 | > 256 | O=[N+]([O-])c1ccc(O)c(/C=N/c2ccccc2)c1
32 (≈ 120 µM) | 71.4 | 4 (≈ 15 µM) | > 256 | 16 (≈ 60.1 µM) | > 256 | > 256 | > 256 | C#Cc1ccccc1/N=C/c1cc([N+](=O)[O-])ccc1O
32 (≈ 109 µM) | 43.4 | 4 (≈ 13.7 µM) | > 256 | 16 (≈ 54.7 µM) | 128 (≈ 438 µM) | > 256 | > 256 | O=[N+]([O-])c1ccc(O)c(/C=N/c2cccc3ccccc23)c1
16 (≈ 64.4 µM) | 64.8 | 32 (≈ 129 µM) | > 256 | 32 (≈ 129 µM) | > 256 | > 256 | 64 (≈ 258 µM) | C#Cc1cccc(NCc2cc(C#N)ccc2O)c1
16 (≈ 59.6 µM) | 48.2 | 8 (≈ 29.8 µM) | > 256 | 8 (≈ 29.8 µM) | 64 (≈ 239 µM) | > 256 | 32 (≈ 119 µM) | C#Cc1cccc(NCc2ccc([N+](=O)[O-])cc2O)c1
16 (≈ 51.2 µM) | 54.1 | 8 (≈ 25.6 µM) | 256 (≈ 820 µM) | 8 (≈ 25.6 µM) | 32 (≈ 102 µM) | > 256 | 32 (≈ 102 µM) | O=[N+]([O-])c1ccc(O)c(CNc2ccc(C(F)(F)F)cc2)c1
16 (≈ 51.2 µM) | 61.7 | 4 (≈ 12.8 µM) | 256 (≈ 820 µM) | 4 (≈ 12.8 µM) | 64 (≈ 205 µM) | > 256 | 16 (≈ 51.2 µM) | O=[N+]([O-])c1ccc(O)c(CNc2cccc(C(F)(F)F)c2)c1
16 (≈ 66.3 µM) | 61.8 | 32 (≈ 133 µM) | > 256 | 32 (≈ 133 µM) | 128 (≈ 531 µM) | > 256 | 32 (≈ 133 µM) | C#Cc1cccc(NCc2cc(F)ccc2O)c1
16 (≈ 51.6 µM) | 68.9 | 8 (≈ 25.8 µM) | > 256 | 16 (≈ 51.6 µM) | 256 (≈ 825 µM) | > 256 | 256 (≈ 825 µM) | O=[N+]([O-])c1ccc(O)c(/C=N/c2ccc(C(F)(F)F)cc2)c1
16 (≈ 64.4 µM) | 68.3 | 4 (≈ 16.1 µM) | > 256 | 8 (≈ 32.2 µM) | 256 (≈ 1030 µM) | > 256 | > 256 | O=[N+]([O-])c1ccc(O)c(/C=N/C2CCCCC2)c1
8 (≈ 31.6 µM) | 58.3 | 64 (≈ 253 µM) | > 256 | 32 (≈ 126 µM) | > 256 | > 256 | 64 (≈ 253 µM) | C#Cc1cccc(NCc2cc(OC)ccc2O)c1
8 (≈ 27.6 µM) | 54.2 | 32 (≈ 110 µM) | > 256 | 64 (≈ 221 µM) | 128 (≈ 441 µM) | > 256 | 256 (≈ 882 µM) | C#Cc1cccc(/N=C/c2cc(Cl)cc(Cl)c2O)c1
